Data taken from ChEMBL document CHEMBL1121366, “Synthesis and immunological activity of 5,6,6a,8,9,11a-hexahydronaphth[1',2':4,5]imidazo[2,1-b]thiazoles and 5,6,6a,9,10,11a-hexahydroanaphth[2',1':4,5]imidazo[2,1-b]thiazoles” (J Med Chem, 1980).

Legend:
[1] = tested on: Mus musculus; experiment: Effect on humoral immune response in mice against sheep red blood cells by the plaque-forming cell (PFC/10e6 spleen cells) method in experiment 6 at dose 3 mg/kg; format: functional
Procedure, shortened: (§1)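 Male CDF1 (Balb/c × DBA/2Cr) mice, 8-10 weeks old, groups of four, were immunized iv with 1 × 10^8 SRBC in PBS. After 24 h they received a single sc inguinal dose in saline, or as a suspension in saline with 1% Me2SO. Spleens were taken 4 days later and hemolytic plaque-forming cells counted by Cunningham's method. Values are the mean of four mice ± SE, with a paired Student's t test against the control.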

[2] = tested on: Mus musculus; experiment: Tested for increase in foot-pad thickness (mm) by its effect on cellular immune response in mice against sheep red blood cells by DHR method in experiment 15 at dose 12 mg/kg; format: functional
Procedure, shortened: (§2)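 Male mice, 8–10 weeks old, ICR strain. Groups of four were sensitized with 1 × 10^8 SRBC in PBS into one hind footpad, with compound given sc in the inguinal region in saline or saline/1% Me2SO. Four days later, 1 × 10^8 SRBC were injected into the other hind footpad. Foot thickness was measured with a dial gauge just before and 24 h after this challenge, and the increase was taken as the difference. Values are the mean of four mice ± SE.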

[3] = tested on: Mus musculus; experiment: Tested for increase in foot-pad thickness (mm) by its effect on cellular immune response in mice against sheep red blood cells by the DHR method in experiment 15 at dose 3 mg/kg; format: functional; procedure, shortened: as §2
[4] = tested on: Mus musculus; experiment: Effect on humoral immune response in mice against sheep red blood cells by the plaque-forming cell (PFC/10e6 spleen cells) method in experiment 6 at dose 12 mg/kg; format: functional; procedure, shortened: as §1
[5] = tested on: Mus musculus; experiment: Effect on humoral immune response in mice against sheep red blood cells by the plaque-forming cell (PFC/10e6 spleen cells) method in experiment 4 at dose 12 mg/kg; format: functional; procedure, shortened: as §1
[6] = tested on: Mus musculus; experiment: Tested for increase in foot-pad thickness (mm) by its effect on cellular immune response in mice against sheep red blood cells by the DHR method in experiment 13 at dose 3 mg/kg; format: functional
Procedure, shortened: (§3)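 Male ICR mice, 8-10 weeks old, groups of four, were sensitized with 1 × 10^8 SRBC in PBS into one hind footpad and dosed sc in the inguinal region, in saline or in saline with 1% Me2SO. Four days later the other footpad was challenged with 1 × 10^8 SRBC. Foot thickness was gauged just before and 24 h after challenge, and the increase was reported as mean of four ± SE.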

[7] = tested on: Mus musculus; experiment: Effect on humoral immune response in mice against sheep red blood cells by the plaque-forming cell (PFC/10e6 spleen cells) method in experiment 4 at dose 3 mg/kg; format: functional; procedure, shortened: as §1
[8] = tested on: Mus musculus; experiment: Tested for increase in foot-pad thickness (mm) by its effect on cellular immune response in mice against sheep red blood cells by DHR method in experiment 13 at dose 12 mg/kg; format: functional; procedure, shortened: as §3
[9] = tested on: Mus musculus; experiment: Tested for the immunological activity by its effect on humoral immune response in mice against sheep red blood cells (SRBC) by the plaque-forming cell (PFC/10e 6 spleen cells) method in experiment 7 at dose 12 mg/kg; format: functional; procedure, shortened: as §1
[10] = tested on: Mus musculus; experiment: Tested for the immunological activity by its effect on humoral immune response in mice against sheep red blood cells (SRBC) by the plaque-forming cell (PFC/10e 6 spleen cells) method in experiment 7 at dose 3 mg/kg; format: functional; procedure, shortened: as §1
[11] = tested on: Mus musculus; experiment: Effect on humoral immune response in mice against sheep red blood cells by the plaque-forming cell (PFC/10e 6 spleen cells) method in experiment 2 at dose 3 mg/kg; format: functional
Procedure, shortened: (§4)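 Male ICR mice, 8-10 weeks old, groups of four, were immunized iv with 1 × 10^8 SRBC in PBS. After 24 h they received a single sc inguinal dose in saline, or as a suspension in saline with 1% Me2SO. Splenic hemolytic plaque-forming cells were counted 4 days later by Cunningham's method. Values are the mean of four ± SE, with a paired t test against the control.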

[12] = tested on: Mus musculus; experiment: Tested for increase in foot-pad thickness (mm) by its effect on cellular immune response in mice against sheep red blood cells by DHR method in experiment 11 at dose 12 mg/kg; format: functional; procedure, shortened: as §3
[13] = tested on: Mus musculus; experiment: (§5) Acute lethal dose was determined in mice upon subcutaneous administration; format: ADME, organism-based; settings: in vivo, sc
Procedure, shortened: (§6)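 Male mice, 8–10 weeks old, CDF1 (Balb/c × DBA/2Cr). Groups of six dosed once, either iv or sc. Three to five dose levels were chosen from 400, 300, 150, 80, 40, 20 and 10 mg/kg. LD50 was calculated by the Litchfield–Wilcoxon method. Vehicle was saline or saline with 1% Me2SO, depending on compound.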

[14] = tested on: Mus musculus; experiment: Effect on humoral immune response in mice against sheep red blood cells by the plaque-forming cell (PFC/10e 6 spleen cells) method in experiment 2 at dose 12 mg/kg; format: functional; procedure, shortened: as §4
[15] = tested on: Mus musculus; experiment: Tested for increase in foot-pad thickness (mm) by its effect on cellular immune response in mice against sheep red blood cells by DHR method in experiment 16 at dose 12 mg/kg; format: functional; procedure, shortened: as §2
[16] = tested on: Mus musculus; experiment: (§7) Acute lethal dose was determined in mice upon intravenous administration; format: ADME, organism-based; settings: in vivo; procedure, shortened: as §6
[17] = tested on: Mus musculus; experiment: Tested increase in foot-pad thickness (mm) by its effect on cellular immune response in mice against sheep red blood cells by the DHR method in experiment 16 at dose 3 mg/kg; format: functional
Procedure, shortened: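 Male ICR mice, 8–10 weeks old, groups of four. Sensitized with SRBC (1 × 10^8) in PBS injected into one hind footpad; compound given sc in the inguinal region in saline or in saline with 1% Me2SO. Four days later the other hind footpad was challenged with SRBC (1 × 10^8). Dial gauge read just before and 24 h after challenge. Value is the mean increase ± SE.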

[18] = tested on: Mus musculus; experiment: Tested for increase in foot-pad thickness (mm) by its effect on cellular immune response in mice against sheep red blood cells by DHR method in experiment 10 at dose 3 mg/kg; format: functional; procedure, shortened: as §3
[19] = tested on: Mus musculus; experiment: Effect on humoral immune response in mice against sheep red blood cells by the plaque-forming cell (PFC/10e 6 spleen cells) method in experiment 1 at dose 3 mg/kg; format: functional; procedure, shortened: as §1
[20] = tested on: Mus musculus; experiment: Tested for increase in foot-pad thickness (mm) by its effect on cellular immune response in mice against sheep red blood cells by the DHR method in experiment 10 at dose 3 mg/kg; format: functional; procedure, shortened: as §3
[21] = tested on: Mus musculus; experiment: Effect on humoral immune response in mice against sheep red blood cells by the plaque-forming cell (PFC/10e 6 spleen cells) method in experiment 1 at dose 12 mg/kg; format: functional; procedure, shortened: as §1
[22] = tested on: Mus musculus; experiment: Effect on humoral immune response in mice against sheep red blood cells by the plaque-forming cell (PFC/10e6 spleen cells) method in experiment 5 at dose 12 mg/kg; format: functional; procedure, shortened: as §1
[23] = tested on: Mus musculus; experiment: Effect on humoral immune response in mice against sheep red blood cells by the plaque-forming cell (PFC/10e6 spleen cells) method in experiment 7 at dose 3 mg/kg; format: functional
Procedure, shortened: (§8)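 Male mice, 8–10 weeks old, CDF1 (Balb/c × DBA/2Cr) in experiment 7. Groups of four were immunized iv with 1 × 10^8 SRBC in PBS. After 24 h, compound was given sc in the inguinal region in saline or saline/1% Me2SO. Four days later, splenic hemolytic plaque-forming cells were counted by the Cunningham method and expressed per 10^6 spleen cells. Values are the mean of four mice ± SE.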

[24] = tested on: Mus musculus; experiment: Effect on humoral immune response in mice against sheep red blood cells by the plaque-forming cell (PFC/10e6 spleen cells) method in experiment 3 at dose 12 mg/kg; format: functional; procedure, shortened: as §4
[25] = tested on: Mus musculus; experiment: Effect on humoral immune response in mice against sheep red blood cells by the plaque-forming cell (PFC/10e6 spleen cells) method in experiment 5 at dose 3 mg/kg; format: functional; procedure, shortened: as §1
[26] = tested on: Mus musculus; experiment: Effect on humoral immune response in mice against sheep red blood cells by the plaque-forming cell (PFC/10e6 spleen cells) method in experiment 8 at dose 12 mg/kg; format: functional; procedure, shortened: as §1
[27] = tested on: Mus musculus; experiment: Effect on humoral immune response in mice against sheep red blood cells by the plaque-forming cell (PFC/10e6 spleen cells) method in experiment 3 at dose 3 mg/kg; format: functional; procedure, shortened: as §4
[28] = as §5; format: ADME, organism-based; settings: mouse, in vivo, sc; procedure, shortened: as §6
[29] = tested on: Mus musculus; experiment: Effect on humoral immune response in mice against sheep red blood cells by the plaque-forming cell (PFC/10e6 spleen cells) method in experiment 7 at dose 12 mg/kg; format: functional; procedure, shortened: as §8
[30] = as §7; format: ADME, organism-based; settings: mouse, in vivo; procedure, shortened: as §6
[31] = tested on: Mus musculus; experiment: Effect on humoral immune response in mice against sheep red blood cells by the plaque-forming cell (PFC/10e6 spleen cells) method in experiment 8 at dose 3 mg/kg; format: functional; procedure, shortened: as §1
[32] = tested on: Mus musculus; experiment: Tested for increase in foot-pad thickness (mm) by its effect on cellular immune response in mice against sheep red blood cells by the DHR method in experiment 14 at dose 3 mg/kg; format: functional
Procedure, shortened: (§9)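 Delayed-type hypersensitivity was run in male CDF1 (Balb/c × DBA/2Cr) mice, 8-10 weeks old, groups of four. Mice were sensitized with 1 × 10^8 SRBC in PBS into one hind footpad, with sc inguinal dosing in saline or in 1% Me2SO-saline. Four days later the opposite footpad was challenged with 1 × 10^8 SRBC. The read-out was the gauge-measured increase in thickness from just before to 24 h after challenge, as mean ± SE (n = 4).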

[33] = tested on: Mus musculus; experiment: Tested for increase in foot-pad thickness (mm) by its effect on cellular immune response in mice against sheep red blood cells by DHR method in experiment 14 at dose 12 mg/kg; format: functional; procedure, shortened: as §9
[34] = tested on: Mus musculus; experiment: Tested for increase in foot-pad thickness (mm) by its effect on cellular immune response in mice against sheep red blood cells by DHR method in experiment 12 at dose 12 mg/kg; format: functional; procedure, shortened: as §9
[35] = tested on: Mus musculus; experiment: Tested for increase in foot-pad thickness (mm) by its effect on cellular immune response in mice against sheep red blood cells by the DHR method in experiment 12 at dose 3 mg/kg; format: functional; procedure, shortened: as §9

`Brc1ccc2c(c1)C1C(CC2)N=C2SCCN21` (stereo not given) gave a PFC [1] of 980, an Increase in footpad thickness [2] of 0.38 mm and an Increase in footpad thickness [3] of 0.35 mm. For the same compound, the PFC [4] was 870.
With `Clc1ccc2c(c1)CCC1C2N=C2SCCN21` (cis isomer) the PFC [5] was 970, the Increase in footpad thickness [6] was 0.26 mm and the PFC [7] was 1560. It also gave an Increase in footpad thickness [8] of 0.33 mm.
`c1ccc2c(c1)CCC1N=C3SCCN3C21` (trans isomer) gave a PFC [9] of 960, a PFC [10] of 1110 and a PFC [11] of 2440. It also gave an Increase in footpad thickness [12] of 0.39 mm, an LD50 [13] of 190 mg/kg and a PFC [14] of 2580. For the same compound, the Increase in footpad thickness [15] was 0.43 mm, the LD50 [16] was 26 mg/kg and the Increase in footpad thickness [17] was 0.27 mm.
For `Clc1ccc2c(c1)CCC1N=C3SCCN3C21` (stereo not given), the PFC [5] was 1700, the Increase in footpad thickness [6] was 0.27 mm and the PFC [7] was 1880. The Increase in footpad thickness [8] was 0.28 mm.
In the case of `c1ccc2c(c1)CCC1C2N=C2SCCN21` (stereo in doubt), the Increase in footpad thickness [18] is reported as 0.44 mm, the LD50 [13] is reported as 116 mg/kg and the PFC [19] is reported as 1220. The Increase in footpad thickness [20] was 0.42 mm, the LD50 [16] was 27 mg/kg and the PFC [21] was 860.
In the case of `c1ccc([C@H]2CN3CCSC3=N2)cc1` [LEVAMISOLE], the PFC [1] is reported as 1850, the PFC [22] is reported as 1670 and the PFC [23] is reported as 1390. It also gave a PFC [24] of 1870, a PFC [25] of 1330 and a PFC [26] of 1200. For the same compound, the PFC [5] was 1800, the PFC [7] was 1380 and the PFC [27] was 2820. It also gave an LD50 [28] of 136 mg/kg, a PFC [29] of 970 and an LD50 [30] of 15 mg/kg. For the same compound, the Increase in footpad thickness [17] was 0.34 mm, the PFC [31] was 570 and the PFC [4] was 1330.
In the case of `Clc1ccc2c(c1)CCC1N=C3SCCN3C21` (trans isomer), the PFC [22] is reported as 820, the Increase in footpad thickness [32] is reported as 0.39 mm and the PFC [25] is reported as 1060. It also gave an Increase in footpad thickness [33] of 0.36 mm.
With `Fc1ccc2c(c1)CCC1N=C3SCCN3C21` (trans isomer) the Increase in footpad thickness [34] was 0.42 mm, the Increase in footpad thickness [35] was 0.42 mm and the PFC [24] was 2070. It also gave a PFC [27] of 2550.
